Bridge positions count the residues as written; N and C are the ends. Square brackets hold non-standard residues; d marks the D form. Peptide text beside a SMILES is read from it. * marks the point of attachment. NODAGA = O=C(O)CN1CCN(CC(=O)O)CCN(C(CCC(=O)*)C(=O)O)CC1; Nle = CCCC[C@H](N)C(=O)O
Key:
[1] = biological target: MC1 receptor (B16/F10 melanoma cells) (Mus musculus, UniProt Q01727); assay: In vitro competitive receptor binding assay on B16/F10 melanoma cells
In short: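 Competitive displacement on intact B16/F10 cells (0.5×10^5/well, n = 3; assay run in triplicate): 2 h at 25 °C with ~30,000 cpm 125I-(Tyr2)-NDP-MSH plus 10−12 to 10−5 M test peptide in MEM binding medium (25 mM HEPES pH 7.4, 0.2% BSA, 0.3 mM 1,10-phenanthroline). Cells rinsed twice in ice-cold 0.2% BSA/PBS, lysed in 1 N NaOH 5 min, gamma-counted; IC50 by curve fit.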

MC1R = conditions: no reference given; cited from earlier work

Sequence of MC1 receptor (B16/F10 melanoma cells) (Q01727 whole entry): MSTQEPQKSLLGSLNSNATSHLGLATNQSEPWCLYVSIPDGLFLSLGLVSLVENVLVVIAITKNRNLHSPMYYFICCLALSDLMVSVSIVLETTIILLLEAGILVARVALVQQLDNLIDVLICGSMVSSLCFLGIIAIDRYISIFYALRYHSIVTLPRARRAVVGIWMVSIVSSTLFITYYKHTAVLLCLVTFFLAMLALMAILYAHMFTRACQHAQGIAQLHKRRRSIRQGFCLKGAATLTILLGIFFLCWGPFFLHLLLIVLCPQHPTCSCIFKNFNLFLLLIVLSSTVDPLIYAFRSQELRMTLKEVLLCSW

Compound	IC50 [1]	MC1R binding affinity (MC1R)
CCCC[C@H](NC(=O)CNC(=O)CNC(=O)CCC(C(=O)O)N1CCN(CC(=O)O)CCN(CC(=O)O)CC1)C(=O)N[C@H]1CC(=O)NCCCC[C@@H](C(N)=O)NC(=O)[C@H](Cc2c[nH]c3ccccc23)NC(=O)[C@H](CCCNC(=N)N)NC(=O)[C@@H](Cc2ccccc2)NC(=O)[C@H](Cc2c[nH]cn2)NC1=O (stereo partly drawn) [NODAGA-GGNle-CycMSHhex, 1,4,7-triazacyclononane,1-gluteric acid-4,7-acetic acid-GlyGlyNle-c[Asp-His-DPhe-Arg-Trp-Lys]-CONH2] ({NODAGA}-GG[Nle]DH[dF]RWK-NH2; lactam 4-9)	870 ± 120 pM	–
[Nle^4, D-Phe^7]-α-MSH [NDP-MSH]	–	sub-nanomolar MC1R binding affinity

Reference: article PMC7704577 (Bioorganic & medicinal chemistry letters, 2020)
